Laboratory results published in ChEMBL document CHEMBL4138275, “Taccalonolide Microtubule Stabilizers Generated Using Semisynthesis Define the Effects of Mono Acyloxy Moieties at C-7 or C-15 and Disubstitutions at C-7 and C-25” (J Nat Prod, 2018).
pIC50: −log10 of the molar value. The source made the active and inactive calls. The rule behind the calls is not given here.

What was measured:
HeLa [1] = test: Antiproliferative activity against human HeLa cells after 48 hrs by sulforhodamine B assay; assay type: functional, cell-based
Procedure, shortened: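 HeLa cells (STR-validated) grown in BME with 10% FBS and gentamycin, seeded 2500/well, left to adhere overnight, then exposed to compounds for 48 h. Cell density read by sulforhodamine B staining. IC50 is the concentration giving 50% inhibition of cell density versus vehicle, fitted by nonlinear regression. Mean of 3 or 4 experiments, each in triplicate, ±SD.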

HeLa [2] = test: Induction of microtubule stabilization in human HeLa cells assessed as formation of multiple aberrant mitotic spindle at 5 times IC50 after 18 hrs by indirect immunofluorescence assay; assay type: cell-based
Procedure, shortened: (§1)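 HeLa cells treated for 18 h at 5-fold each compound's own antiproliferative IC50, with EtOH as vehicle control. Mitotic and interphase microtubules stained by indirect immunofluorescence with a β-tubulin antibody and viewed by fluorescence microscopy.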

HeLa [3] = test: Induction of microtubule stabilization in human HeLa cells assessed as bundling of interphase microtubule at 5 times IC50 after 18 hrs by indirect immunofluorescence assay; assay type: cell-based; procedure, shortened: as §1
Sus scrofa = species on record: Sus scrofa; test: Induction of porcine brain tubulin polymerization at 5 uM by turbidimetric method
Procedure, shortened: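 Compound or vehicle (1% EtOH) added; samples prepared on ice, then warmed to 37 °C to start polymerization. Rate and extent followed turbidimetrically at 340 nm.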

Row | Compound | pIC50 (HeLa [1]) | Activity (HeLa [2]) | Activity (HeLa [3]) | Activity (Sus scrofa)
1 | CC(=O)O[C@H]1[C@H]2[C@H]([C@@H]3[C@@H](OC(=O)CC(C)C)[C@@H]4[C@H]([C@H](C)C=C5OC(=O)[C@@](C)(O)[C@@]54C)[C@@]3(C)[C@H]1OC(C)=O)[C@@H](O)C(=O)[C@H]1C[C@@H]3O[C@@H]3[C@H](OC(C)=O)[C@]21C | 5.82 | – | – | –
2 | CC(=O)O[C@H]1[C@H]2[C@H]([C@@H]3[C@@H](OC(=O)C(C)C)[C@@H]4[C@H]([C@H](C)C=C5OC(=O)[C@@](C)(O)[C@@]54C)[C@@]3(C)[C@H]1OC(C)=O)[C@@H](O)C(=O)[C@H]1C[C@@H]3O[C@@H]3[C@H](OC(C)=O)[C@]21C | < 4.70 | – | – | –
3 | CC(=O)O[C@H]1[C@H]2[C@H]([C@@H]3[C@@H](O)[C@@H]4[C@H]([C@H](C)[C@H]5O[C@]56OC(=O)[C@@](C)(O)[C@]46C)[C@@]3(C)[C@H]1OC(C)=O)[C@@H](OC(=O)C(C)(C)C)C(=O)[C@H]1C[C@@H]3O[C@@H]3[C@H](OC(C)=O)[C@]21C | 8.05 | Active | Active | Active
4 | CC(=O)O[C@H]1[C@H]2[C@H]([C@@H]3[C@@H](O)[C@@H]4[C@H]([C@H](C)C=C5OC(=O)[C@@](C)(O)[C@@]54C)[C@@]3(C)[C@H]1OC(C)=O)[C@@H](OC(=O)C(C)C)C(=O)[C@H]1C[C@@H]3O[C@@H]3[C@H](OC(C)=O)[C@]21C | 5.33 | – | – | –
5 | CC(=O)O[C@H]1[C@H]2[C@H]([C@@H]3[C@@H](O)[C@@H]4[C@H]([C@H](C)[C@H]5O[C@]56OC(=O)[C@@](C)(OC(=O)C(C)C)[C@]46C)[C@@]3(C)[C@H]1OC(C)=O)[C@@H](OC(=O)C(C)C)C(=O)[C@H]1C[C@@H]3O[C@@H]3[C@H](OC(C)=O)[C@]21C | 6.10 | Active | – | –
6 | CC(=O)O[C@H]1[C@H]2[C@H]([C@@H]3[C@@H](OC(=O)c4ccc5c(c4)C(=O)c4ccccc4C5=O)[C@@H]4[C@H]([C@H](C)C=C5OC(=O)[C@@](C)(O)[C@@]54C)[C@@]3(C)[C@H]1OC(C)=O)[C@@H](O)C(=O)[C@H]1C[C@@H]3O[C@@H]3[C@H](OC(C)=O)[C@]21C | 5.15 | – | – | –
7 | CC(=O)O[C@H]1[C@H]2[C@H]([C@@H]3[C@@H](O)[C@@H]4[C@H]([C@H](C)C=C5OC(=O)[C@@](C)(O)[C@@]54C)[C@@]3(C)[C@H]1OC(C)=O)[C@@H](OC(=O)C(C)(C)C)C(=O)[C@H]1C[C@@H]3O[C@@H]3[C@H](OC(C)=O)[C@]21C | 5.00 | – | – | –
8 | CC(=O)O[C@H]1[C@H]2[C@H]([C@@H]3[C@@H](O)[C@@H]4[C@H]([C@H](C)[C@H]5O[C@]56OC(=O)[C@@](C)(OC(=O)c5ccc7c(c5)C(=O)c5ccccc5C7=O)[C@]46C)[C@@]3(C)[C@H]1OC(C)=O)[C@@H](OC(=O)c1ccc3c(c1)C(=O)c1ccccc1C3=O)C(=O)[C@H]1C[C@@H]3O[C@@H]3[C@H](OC(C)=O)[C@]21C | 5.52 | – | – | –
9 | CC(=O)O[C@H]1[C@H]2[C@H]([C@@H]3[C@@H](O)[C@@H]4[C@H]([C@H](C)C=C5OC(=O)[C@@](C)(OC(=O)C(C)C)[C@@]54C)[C@@]3(C)[C@H]1OC(C)=O)[C@@H](OC(=O)C(C)C)C(=O)[C@H]1C[C@@H]3O[C@@H]3[C@H](OC(C)=O)[C@]21C | < 4.70 | – | – | –
10 | CC(=O)O[C@H]1[C@H]2[C@H]([C@@H]3[C@@H](OC=O)[C@@H]4[C@H]([C@H](C)[C@H]5O[C@]56OC(=O)[C@@](C)(O)[C@]46C)[C@@]3(C)[C@H]1OC(C)=O)[C@@H](O)C(=O)[C@H]1C[C@@H]3O[C@@H]3[C@H](OC(C)=O)[C@]21C | 8.08 | Active | – | –
11 | CC(=O)O[C@H]1[C@H]2[C@H]([C@@H]3[C@@H](O)[C@@H]4[C@H]([C@H](C)C=C5OC(=O)[C@@](C)(OC(=O)c6ccc7c(c6)C(=O)c6ccccc6C7=O)[C@@]54C)[C@@]3(C)[C@H]1OC(C)=O)[C@@H](OC(=O)c1ccc3c(c1)C(=O)c1ccccc1C3=O)C(=O)[C@H]1C[C@@H]3O[C@@H]3[C@H](OC(C)=O)[C@]21C | < 4.70 | – | – | –
12 | CC(=O)O[C@H]1[C@H]2[C@H]([C@@H]3[C@@H](O)[C@@H]4[C@H]([C@H](C)C=C5OC(=O)[C@@](C)(O)[C@@]54C)[C@@]3(C)[C@H]1OC(C)=O)[C@@H](OC(=O)CC(C)C)C(=O)[C@H]1C[C@@H]3O[C@@H]3[C@H](OC(C)=O)[C@]21C | < 4.70 | – | – | –
13 | CC(=O)O[C@H]1[C@H]2[C@H]([C@@H]3[C@@H](OC(=O)C4CC4)[C@@H]4[C@H]([C@H](C)C=C5OC(=O)[C@@](C)(O)[C@@]54C)[C@@]3(C)[C@H]1OC(C)=O)[C@@H](O)C(=O)[C@H]1C[C@@H]3O[C@@H]3[C@H](OC(C)=O)[C@]21C | < 4.70 | – | – | –
14 | CC(=O)O[C@@H]1[C@H]2[C@H]3[C@H]([C@H](OC(C)=O)[C@H](OC(C)=O)[C@]2(C)[C@@H]2[C@@H]1[C@]1(C)C(=C[C@H]2C)OC(=O)[C@@]1(C)O)[C@]1(C)[C@H](C[C@@H]2O[C@@H]2[C@@H]1OC(C)=O)C(=O)[C@@H]3O [TACCALONOLIDE A] | 5.27 | – | – | –
15 | CC(=O)O[C@H]1[C@H]2[C@H]([C@@H]3[C@@H](OC(=O)C(C)(C)C)[C@@H]4[C@H]([C@H](C)C=C5OC(=O)[C@@](C)(O)[C@@]54C)[C@@]3(C)[C@H]1OC(C)=O)[C@@H](O)C(=O)[C@H]1C[C@@H]3O[C@@H]3[C@H](OC(C)=O)[C@]21C | 5.62 | – | – | –
16 | CC(=O)O[C@H]1[C@H]2[C@H]([C@@H]3[C@@H](O)[C@@H]4[C@H]([C@H](C)[C@H]5O[C@]56OC(=O)[C@@](C)(OC(=O)C5CC5)[C@]46C)[C@@]3(C)[C@H]1OC(C)=O)[C@@H](OC(=O)C1CC1)C(=O)[C@H]1C[C@@H]3O[C@@H]3[C@H](OC(C)=O)[C@]21C | 6.89 | Active | Active | –
17 | CC(=O)O[C@H]1[C@H]2[C@H]([C@@H]3[C@@H](OC=O)[C@@H]4[C@H]([C@H](C)C=C5OC(=O)[C@@](C)(O)[C@@]54C)[C@@]3(C)[C@H]1OC(C)=O)[C@@H](O)C(=O)[C@H]1C[C@@H]3O[C@@H]3[C@H](OC(C)=O)[C@]21C | < 4.70 | – | – | –
18 | CC(=O)O[C@H]1[C@H]2[C@H]([C@@H]3[C@@H](O)[C@@H]4[C@H]([C@H](C)C=C5OC(=O)[C@@](C)(OC(=O)CC(C)C)[C@@]54C)[C@@]3(C)[C@H]1OC(C)=O)[C@@H](OC(=O)CC(C)C)C(=O)[C@H]1C[C@@H]3O[C@@H]3[C@H](OC(C)=O)[C@]21C | < 4.70 | – | – | –
19 | CC(=O)O[C@H]1[C@H]2[C@H]([C@@H]3[C@@H](O)[C@@H]4[C@H]([C@H](C)C=C5OC(=O)[C@@](C)(OC(=O)C6CC6)[C@@]54C)[C@@]3(C)[C@H]1OC(C)=O)[C@@H](OC(=O)C1CC1)C(=O)[C@H]1C[C@@H]3O[C@@H]3[C@H](OC(C)=O)[C@]21C | < 4.70 | – | – | –
20 | CC(=O)O[C@H]1[C@H]2[C@H]([C@@H]3[C@@H](O)[C@@H]4[C@H]([C@H](C)[C@H]5O[C@]56OC(=O)[C@@](C)(O)[C@]46C)[C@@]3(C)[C@H]1OC(C)=O)[C@@H](OC(=O)C(C)C)C(=O)[C@H]1C[C@@H]3O[C@@H]3[C@H](OC(C)=O)[C@]21C | 7.72 | Active | Active | –
21 | CC(=O)O[C@H]1[C@H]2[C@H]([C@@H]3[C@@H](O)[C@@H]4[C@H]([C@H](C)C=C5OC(=O)[C@@](C)(O)[C@@]54C)[C@@]3(C)[C@H]1OC(C)=O)[C@@H](OC(=O)c1ccc3c(c1)C(=O)c1ccccc1C3=O)C(=O)[C@H]1C[C@@H]3O[C@@H]3[C@H](OC(C)=O)[C@]21C | 5.47 | – | – | –
22 | CC(=O)O[C@H]1[C@H]2[C@H]([C@@H]3[C@@H](O)[C@@H]4[C@H]([C@H](C)[C@H]5O[C@]56OC(=O)[C@@](C)(OC(=O)CC(C)C)[C@]46C)[C@@]3(C)[C@H]1OC(C)=O)[C@@H](OC(=O)CC(C)C)C(=O)[C@H]1C[C@@H]3O[C@@H]3[C@H](OC(C)=O)[C@]21C | 6.60 | Active | Active | –
23 | CC(=O)O[C@H]1[C@H]2[C@H]([C@@H]3[C@@H](OC(=O)c4ccc5c(c4)C(=O)c4ccccc4C5=O)[C@@H]4[C@H]([C@H](C)[C@H]5O[C@]56OC(=O)[C@@](C)(O)[C@]46C)[C@@]3(C)[C@H]1OC(C)=O)[C@@H](O)C(=O)[C@H]1C[C@@H]3O[C@@H]3[C@H](OC(C)=O)[C@]21C | 7.42 | – | – | –
24 | CC(=O)O[C@H]1[C@H]2[C@H]([C@@H]3[C@@H](O)[C@@H]4[C@H]([C@H](C)[C@H]5O[C@]56OC(=O)[C@@](C)(O)[C@]46C)[C@@]3(C)[C@H]1OC(C)=O)[C@@H](OC(=O)c1ccc3c(c1)C(=O)c1ccccc1C3=O)C(=O)[C@H]1C[C@@H]3O[C@@H]3[C@H](OC(C)=O)[C@]21C | 7.66 | – | – | –
